Screening data from PubChem.
In the library only some 1.5% were active in any assay of this set; here they are far more common.
DAGLB inhibitor: blocks human DAGLB lipase activity | Q8NCG7 | HEK293T DAGLB membrane lysate, EnzChek fluorogenic substrate | inhibition, % at 5.17 µM | actives 0.059% (n = 340,000) | AID 504411; in the data active means inhibition above about 34%;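 further: 0% = enzyme with vehicle and 100% = wells lacking enzyme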
HTRA1 inh: blocks human HTRA1 serine peptidase; Q92743; recombinant HTRA1, FP-rhodamine activity-based probe, fluorescence polarization; inhibition, % at 5.96 µM; actives 0.5% (n = 340,000); AID 504803; in the data active means inhibition above about 36%;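 further: 0% = enzyme with DMSO and 100% = wells lacking enzyme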
Target sequence (Q92743 whole entry, looked up): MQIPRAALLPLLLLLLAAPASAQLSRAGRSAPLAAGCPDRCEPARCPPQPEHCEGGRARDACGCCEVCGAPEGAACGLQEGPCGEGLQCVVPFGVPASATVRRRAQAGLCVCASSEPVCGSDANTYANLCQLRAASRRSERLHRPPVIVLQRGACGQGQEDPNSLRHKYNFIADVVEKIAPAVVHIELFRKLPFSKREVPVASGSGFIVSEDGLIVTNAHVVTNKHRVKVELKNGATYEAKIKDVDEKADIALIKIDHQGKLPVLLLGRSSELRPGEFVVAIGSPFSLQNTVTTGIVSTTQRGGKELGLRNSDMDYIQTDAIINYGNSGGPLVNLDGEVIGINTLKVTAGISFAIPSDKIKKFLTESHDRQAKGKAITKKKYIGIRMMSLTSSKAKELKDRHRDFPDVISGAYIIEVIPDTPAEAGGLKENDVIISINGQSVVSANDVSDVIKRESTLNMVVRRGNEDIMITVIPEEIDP
mABHD4 FP: inhibits mouse alpha/beta hydrolase domain 4 | Q8VD66 | purified mABHD4, FP-Rh probe fluorescence polarization | inhibition, % at 8.92 µM | actives 0.54% (n = 370,000) | AID 720543;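 active means inhibition exceeding the mean over every tested compound plus 3 SD, cut at about 30% in these data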;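 further: 0% = plate median of compound wells and 100% = S159A mutant with DMSO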
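Assay system: mABHD4 protein; medium: HEPES pH 7.0, NaCl, Pluronic buffer; dosing: 8.92 µM, single dose; schedule: 45 min + 60 min at 25 °C; signal: FP readout, ex 525 nm / em 598 nm; read-out: normalized percent inhibition of probe labeling; repeats: single replicate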
SIAE inh: human SIAE inhibition, primary screen; Q9HAT2; SIAE FP-Rh probe binding, fluorescence polarization; inhibition, % at 9.66 µM; actives 0.69% (n = 370,000);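 active means inhibition above a cutoff: mean of compounds within the control limits plus 3 SD of those, cut at about 17% in these data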;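 further: 0% = plate median of compound wells and 100% = probe without SIAE protein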
TCR CD3 inh: inhibitors of human TCR-CD3 interaction; TAMRA-labeled TCR probe fluorescence, biochemical; inhibition, % at 9.4 µM; actives 0.37% (n = 360,000); AID 651800;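 further: recombinant mutant TCR 2C K166C tagged with TAMRA read by polarization; 0% = receptor in buffer alone and 100% = receptor with positive control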
HTRA1 inh conf: HTRA1 (human) inhibition, confirmation. shares compounds with HTRA1 inh. recombinant HTRA1, FP-rhodamine activity-based probe, fluorescence polarization. inhibition, % at 5.96 µM. actives 66% (n = 1,600). AID 540248;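 active means mean inhibition over three repeats above a set limit taken from the earlier primary screen, cut at about 37% in these data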;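 further: 0% = HTRA1 with DMSO and 100% = wells lacking HTRA1; inhibitors block probe binding so polarization drops and inhibition rises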
BSA probe FL: interferes with TAMRA-BSA probe, flagging TCR-CD3 hits; shares compounds with TCR CD3 inh; TAMRA-labeled BSA probe fluorescence counterscreen; inhibition, % at 9.4 µM; actives 10% (n = 1,200); in the data active means inhibition above about 23%;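 further: 0% = buffer low control and 100% = reference high control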
TCR-CD3 inh conf: TCR-CD3 interaction inhibition, confirmation | inhibition, % at 9.4 µM | AID 652036 | actives 48% (n = 1,200) | shares compounds with TCR CD3 inh | TAMRA-labeled TCR probe fluorescence binding assay
mABHD4 conf: ABHD4 (mouse) inhibition, FP confirmation; inhibition, % at 8.92 µM; actives 55% (n = 1,800); shares compounds with mABHD4 FP; purified mABHD4, FP-Rh probe fluorescence polarization;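 active means mean inhibition across replicates above the hit cutoff set in the primary screen, cut at about 30% in these data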;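 further: 0% = wild-type ABHD4 with DMSO and 100% = catalytically dead S159A mutant with DMSO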
An asterisk follows results filed as active; / = no result shown; + = active, no number. Unless noted, no stated cut-off is given here; in the data, active means inhibition above about 19%; inactive means the rest.

SMILES	DAGLB inhibitor	HTRA1 inh	mABHD4 FP	SIAE inh	TCR CD3 inh	HTRA1 inh conf	mABHD4 conf	others
COC(=O)[C@]12C[C@H](CC(=O)NCc3cccs3)C(=O)N(Cc3ccccc3)C1=C[C@H](C(C)(C)C)O[C@@H]2C	/	/	0	-3	4	/	/
CN=C1NC(=O)/C(=C\c2cc(C)n(-c3ccccc3F)c2C)S1	/	/	1	5	/	/	/
Cc1ccc(NC(=O)NCc2ccccn2)cc1	-1	-2	3	-5	-3	/	/
Cc1[nH]c(N=Nc2ccccc2)nc1N=Nc1ccccc1	20	74*	45*	2	3	75*	62*
CCOc1ccc(NC(=S)NNc2ccnc3cc(Cl)ccc23)cc1	3	14	9	11	-5	/	/
O=C(Nc1ccc(C(F)(F)F)cc1)OC1CCC12CCCCC2 (configuration not stated)	/	/	-4	1	/	/	/
O=C(N/N=C/c1ccccc1O)c1ccc2c(c1)OCO2	1	18	-12	-14	0	/	/
Oc1ccc(CCc2ccccc2)c2cccnc12	/	/	-2	7	/	/	/
CN=c1scc(-c2ccccc2F)n1/N=C/c1ccc(O)c(O)c1O	7	72*	49*	16	16	77*	60*
COc1ccc(N2C(=O)c3[nH]nc(-c4ccccc4)c3C2c2cccc(C(F)(F)F)c2)cc1 (configuration not stated)	/	/	-31	-30	-4	/	/
O=C(/C=C/c1ccc(O)c(O)c1)c1ccccc1O	16	60*	36*	-10	7	68*	27
Cc1c(Br)c(=O)oc2c(Br)c(O)c(O)cc12	32	64*	51*	13	25*	83*	53*	BSA probe FL=-9;TCR-CD3 inh conf=17
C=CCN=C1NC(c2cccc(F)c2)C(C(=O)OC)=C(C)N1C (configuration not stated)	/	/	-3	2	0	/	/
COc1ccccc1N1CCN(Cc2ccc(OC)c(OC)c2OC)CC1	-3	2	1	12	-8	/	/
O=[N+]([O-])c1ccccc1NC(=S)N/N=C/c1ccc(O)c(O)c1	9	80*	51*	8	20*	73*	36*	BSA probe FL=-16;TCR-CD3 inh conf=20*
C[C@]12Cc3ccccc3C1CC1=N[C@@H](C3CCCCC3)O[C@@]13C[C@@H]2C(=O)N3C1CCN(Cc2ccccc2)CC1 (some centres not stated)	/	/	10	3	-2	/	/
Cc1ccccc1Cn1cc(CN2[C@H](Cc3ccccc3)COc3cc(Br)ccc3S2(=O)=O)nn1	/	/	0	-3	/	/	/
CCOC(=O)C1CCN(C2=C(NS(=O)(=O)c3ccc(Br)cc3)C(=O)c3ccccc3C2=O)CC1	30	47*	45*	19*	-9	65*	63*
CCNC(=O)N1CCN(c2ccc(N3CCN(Cc4ccccc4)[C@@H](C)C3)c(C)c2)[C@H](C)C1	/	/	4	2	9	/	/
O=C(CSc1nnc(-c2ccccn2)n1-c1ccccc1)c1ccc2c(c1)OCO2	/	/	5	-1	/	/	/
COC(=O)c1cccc(Nc2cc(C)n(-c3cccc(C(=O)OC)c3)c(=O)c2)c1	/	/	-2	-1	4	/	/
O=C(NCc1ccccn1)C1Nc2ccc(C(F)(F)F)cc2C2C=CCC12 (configuration not stated)	5	45*	32*	16	-6	4	4
NC(=S)NN=Cc1nccc2c(C(F)(F)F)cccc12	4	69*	31*	6	-3	80*	32*
O=C(O)c1cccc2c1-c1ccc(Cl)cc1C2=O	1	-7	1	1	5	/	/
O=c1ccc2[n+]([O-])c3ccc(O)cc3oc-2c1	-2	141*	+	/	/	+	+
SMILES	DAGLB inhibitor	HTRA1 inh	mABHD4 FP	SIAE inh	TCR CD3 inh	HTRA1 inh conf	mABHD4 conf	others
O=C1C(Cl)=C(NC(=O)c2ccccc2)C(=O)C(Cl)=C1NC(=O)c1ccccc1	-1	37*	64*	3	-8	-2	71*
Oc1ccccc1N=Cc1c(O)ccc2ccccc12	1	63*	45*	11	29*	78*	45*	BSA probe FL=-9;TCR-CD3 inh conf=37*
O=[N+]([O-])c1cc(C(F)(F)F)cc([N+](=O)[O-])c1NN=C1CCCCC1	2	42*	37*	12	10	1	22
O=C(N/N=C/c1ccc(O)c(O)c1)NC12CC3CC(CC(C3)C1)C2	15	68*	33*	12	-4	82*	31*
CN1CCN(C2=C(Cl)C(=O)c3ccccc3C2=O)CC1	-8	50*	37*	13	15	48*	32*
CCCC(=O)NCc1ccc2c(c1)cc(C)n2C	2	7	4	-4	4	/	/
O=c1c(-c2ccc([N+](=O)[O-])cc2)coc2c(O)c(O)ccc12	25	66*	42*	-2	16	68*	22
COc1ccc(S(=O)(=O)NCc2ccc(F)cc2)cc1OC	2	3	0	0	4	/	/
CCOc1ccccc1N1Cc2cc(C)c(C)cc2C1	-2	24	17	5	-2	/	/
Nc1scc2c(C(=O)N/N=C/c3ccc(Cl)cc3)nn(-c3ccccc3)c(=O)c12	7	41*	44*	12	12	-4	20
O=C(O)c1ccc(N=Nc2c(O)ccc3ncccc23)cc1	13	39*	73*	1	-14	29	80*
CCCCCCCCCCOC(=O)Cn1c(COc2cccc(C)c2)[n+](C)c2ccccc21	5	38*	32*	2	2	33	38*
CCN(CC)c1ccc(N=Cc2ccc(N(CC)CC)cc2O)cc1	9	65*	39*	6	-2	6	19
CN(C1=C(NC(=O)c2ccc(Cl)cc2)C(=O)c2ccccc2C1=O)c1ccccc1	25	73*	56*	1	-4	65*	71*
